Experimental findings from ChEMBL document CHEMBL4052629, “Scutellarin derivatives as apoptosis inducers: Design, synthesis and biological evaluation” (Eur J Med Chem, 2017) are described below.

Series [1] relates to HepG2. Kind of series: Cell cycle arrest in human HepG2 cells assessed as accumulation at S phase at 0.3 uM after 72 hrs by propidium iodide staining-based flow cytometric analysis (reference value: 44.6%). The series is classed as functional. The procedure, abridged:
(§1)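 Concentrations used were 0, 0.3, 0.6 and 1.2 μM in HepG2 and 0, 0.16, 0.31 and 1.25 μM in PC-3, with untreated cells as control, for 72 h. Cells were trypsinized, washed in PBS, fixed in cold ethanol at 4 °C overnight, then incubated 30 min in PBS containing RNase A and propidium iodide. DNA content was read by flow cytometry to give phase distribution.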
On the technique in general: In flow cytometry, cells or beads pass a laser one at a time.

Series [2] relates to HepG2. Kind of series: Induction of apoptosis in human HepG2 cells assessed as nuclear fragmentation at 1.2 uM after 48 hrs by Hoechst 33258 staining-based fluorescent microscopic analysis. The series is classed as functional, cell-based. Summed up:
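HepG2 cells grown on coverslips were treated for 48 h at 0.3, 0.6 or 1.2 μM, then fixed in 4% paraformaldehyde for 10 min. After PBS washes, cells were stained with Hoechst 33258 for 5 min and washed again. Nuclear morphology was examined by fluorescence imaging at 350 nm excitation and 460 nm emission.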

Series [3] relates to HepG2. Kind of series: Cell cycle arrest in human HepG2 cells assessed as accumulation at S phase after 72 hrs by propidium iodide staining-based flow cytometric analysis. In kind it is functional. Summed up: as §1
Series [4] has as its system HepG2. Nature of the series: Induction of apoptosis in human HepG2 cells assessed as viable cells at 0.3 uM after 72 hrs by Annexin V-APC/7-AAD or propidium iodide staining-based flow cytometric analysis (reference value: 90.08%). The series is classed as functional. The following applies: HepG2, 72 h, read-out: Activity.
Series [5] relates to HepG2. Nature of the series: Induction of apoptosis in human HepG2 cells assessed as late apoptotic cells at 0.3 uM after 72 hrs by Annexin V-APC/7-AAD or propidium iodide staining-based flow cytometric analysis (reference value: 4.14%). In kind it is functional.
Series [6] has as its system HepG2. Kind of series: Induction of apoptosis in human HepG2 cells assessed as late apoptotic cells at 0.6 uM after 72 hrs by Annexin V-APC/7-AAD or propidium iodide staining-based flow cytometric analysis (reference value: 4.14%). The series is classed as functional.
The subject of series [7] is HepG2. Nature of the series: Induction of apoptosis in human HepG2 cells assessed as viable cells at 1.2 uM after 72 hrs by Annexin V-APC/7-AAD or propidium iodide staining-based flow cytometric analysis (reference value: 90.08%). In kind it is functional. The following applies: HepG2, 72 h, read-out: Activity.
In series [8] the test system is L02. Nature of the series: Induction of apoptosis in human LO2 cells assessed as early apoptotic cells at 1.2 uM after 72 hrs by Annexin V-FITC/7-AAD or propidium iodide staining-based flow cytometric analysis (reference value: 3.65%). The following applies: l02, 72 h. In kind it is cell-based.
The subject of series [9] is HepG2. Nature of the series: Induction of apoptosis in human HepG2 cells assessed as reduction in procaspase-3 expression levels at 2 uM after 24 hrs by membrane-based sandwich immunoassay. The series is classed as functional, cell-based. The procedure, abridged: (§2)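 HepG2 cells exposed to 2 μM for 24 h. Proteins extracted per kit protocol. Relative levels of 35 apoptosis-related proteins measured on a human apoptosis antibody array.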

Series [10] concerns HepG2. Kind of series: Induction of apoptosis in human HepG2 cells assessed as reduction in Hsp70 expression levels at 2 uM after 24 hrs by membrane-based sandwich immunoassay. In kind it is functional, cell-based. Summed up:
(§3)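 HepG2 cells treated at 2 μM for 24 h; protein extracts prepared per the kit protocol. Relative levels of 35 apoptosis-related proteins measured with a human apoptosis antibody array.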

In series [11] the test system is HepG2. Kind of series: Induction of apoptosis in human HepG2 cells assessed as reduction in HO-1 expression levels at 2 uM after 24 hrs by membrane-based sandwich immunoassay. The series is classed as functional, cell-based. The procedure, abridged: as §3
The subject of series [12] is HepG2. Nature of the series: Induction of apoptosis in human HepG2 cells assessed as reduction in c-IAP1 expression levels at 2 uM after 24 hrs by membrane-based sandwich immunoassay. The series is classed as functional, cell-based. The procedure, abridged:
as §2

Series [13] has as its system HepG2. Kind of series: Induction of apoptosis in human HepG2 cells after 72 hrs by Annexin V-APC/7-AAD or propidium iodide staining-based flow cytometric analysis. The series is classed as functional, cell-based.
In series [14] the test system is PC-3. Nature of the series: Cell cycle arrest in human PC3 cells assessed as accumulation at G1 phase at 0.16 uM after 72 hrs by propidium iodide staining-based flow cytometric analysis (reference value: 53.36%). The series is classed as functional. The procedure, abridged: as §1
Series [15] concerns PC-3. Nature of the series: Cell cycle arrest in human PC3 cells assessed as accumulation at S phase at 0.16 uM after 72 hrs by propidium iodide staining-based flow cytometric analysis (reference value: 36.46%). The series is classed as functional. Summed up: as §1
Series [16] deals with PC-3. Kind of series: Cell cycle arrest in human PC3 cells assessed as accumulation at G2/M phase at 0.31 uM after 72 hrs by propidium iodide staining-based flow cytometric analysis (reference value: 10.19%). The series is classed as functional. Summed up: as §1
Series [17] deals with PC-3. Kind of series: Cell cycle arrest in human PC3 cells assessed as accumulation at S phase at 0.31 uM after 72 hrs by propidium iodide staining-based flow cytometric analysis (reference value: 36.46%). In kind it is functional. The procedure, abridged:
as §1

Series [18] deals with PC-3. Kind of series: Cell cycle arrest in human PC3 cells assessed as accumulation at G1 phase at 1.25 uM after 72 hrs by propidium iodide staining-based flow cytometric analysis (reference value: 53.36%). The series is classed as functional. The procedure, abridged:
as §1

Series [19] deals with PC-3. Kind of series: Cell cycle arrest in human PC3 cells assessed as accumulation at G2/M phase at 1.25 uM after 72 hrs by propidium iodide staining-based flow cytometric analysis (reference value: 10.19%). The series is classed as functional. The procedure, abridged: as §1
Series [20] concerns PC-3. Nature of the series: Cell cycle arrest in human PC3 cells assessed as accumulation at S phase at 1.25 uM after 72 hrs by propidium iodide staining-based flow cytometric analysis (reference value: 36.46%). The series is classed as functional. Summed up: as §1
The test system of series [21] is PC-3. Kind of series: Induction of apoptosis in human PC3 cells assessed as chromatin condensation at 0.16 to 1.25 uM after 48 hrs by Hoechst 33258 staining-based fluorescent microscopic analysis. The series is classed as functional, cell-based. The procedure, abridged:
(§4)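 PC-3 cells grown on sterile cover slips were exposed to 0, 0.16, 0.31 or 1.25 μM, or vehicle, for 48 h. Then fixed with 4% paraformaldehyde for 10 min, washed twice in PBS, stained with Hoechst 33258 for 5 min and washed again. Nuclei imaged at 350 nm excitation and 460 nm emission.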

Series [22] has as its system PC-3. Kind of series: Induction of apoptosis in human PC3 cells assessed as rupture of cell membrane at 0.16 to 1.25 uM after 48 hrs by Hoechst 33258 staining-based fluorescent microscopic analysis. The series is classed as functional. Summed up:
as §4

Series [23] has as its system PC-3. Kind of series: Induction of apoptosis in human PC3 cells assessed as early apoptotic cells at 0.16 uM after 72 hrs by Annexin V-APC/7-AAD or propidium iodide staining-based flow cytometric analysis (reference value: 4.09%). The series is classed as functional.
Series [24] deals with PC-3. Nature of the series: Induction of apoptosis in human PC3 cells assessed as early apoptotic cells at 0.31 uM after 72 hrs by Annexin V-APC/7-AAD or propidium iodide staining-based flow cytometric analysis (reference value: 4.09%). The series is classed as functional.
Series [25] in a line: Induction of apoptosis in human LO2 cells assessed as viable cells at 1.25 uM after 72 hrs by Annexin V-FITC/7-AAD or propidium iodide staining-based flow cytometric analysis (reference value: 94.26%). In kind it is cell-based, L02. The following applies: read-out: Activity.
The subject of series [26] is PC-3. Kind of series: Induction of apoptosis in human PC3 cells assessed as reduction in mitochondrial membrane potential at 0.31 uM after 48 hrs by JC-1 staining-based flow cytometric analysis (reference value: 1.86%). The series is classed as functional. Details: scale not given: the % may be the effect or the level left. The procedure, abridged: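 After overnight culture, PC-3 cells were treated in triplicate with 0, 0.16, 0.31 or 1.25 μM, or vehicle, for 48 h. They were then loaded with JC-1, and the proportion with depolarized mitochondrial membrane potential was counted by flow cytometry.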

Series [27] has as its system PC-3. Kind of series: Induction of apoptosis in human PC3 cells after 72 hrs by Annexin V-APC/7-AAD or propidium iodide staining-based flow cytometric analysis. In kind it is functional, cell-based.

Activity calls are given as the source filed them. No cut-off for these calls is given here.

Regarding `O=C(NCCCOc1no[n+]([O-])c1S(=O)(=O)c1ccccc1)[C@H]1O[C@@H](Oc2cc3oc(-c4ccc(OCc5ccccc5)cc4)cc(=O)c3c(O)c2OCc2ccccc2)[C@H](O)[C@@H](O)[C@@H]1O`, the Activity was 47.14% in [1]; “Dose-dependent effect” in [3]; 13.5% in [5]; 19.97% in series [6]; 14.2% in series [8]; “Dose-dependent effect” in series [13]. Besides, the outcome in [2], in series [9], in [10], in [11] and in [12] was Active. In addition, the viability at 0.3 µM in [4] is 79.6%. In addition, in [7], the viability at 1.2 µM was 41.8%.
In the case of `COc1ccc(-c2cc(=O)c3c(O)c(OC)c(O[C@@H]4O[C@H](C(=O)NCCOc5no[n+]([O-])c5S(=O)(=O)c5ccccc5)[C@@H](O)[C@H](O)[C@H]4O)cc3o2)cc1`, the Activity in series [14] is given as 50.05%; in series [15], 38.34%; in [16], 13.48%; in [17] it was 43.3%; in [18] it was 40.49%; in series [19], 9.1%. Besides, the Activity in series [20] was 50.41%; in series [23] it was 3.71%; in series [24], 13.2%; in series [26], 35.91%; in series [27] it was “Dose-dependent effect”. Also, the outcome in series [21] and in series [22] was Active. Moreover, in series [25], the viability at 72 h, 1.25 µM is 78.4%.
